# Assay results from different studies.
# Each line is one published result; the experiments were not run side by side.
# NPY2R: Neuropeptide Y receptor type 2 (NPY2R, Homo sapiens, UniProt P49146)
# PDGFRB: Platelet-derived growth factor receptor beta (PDGFRB, Homo sapiens, UniProt P09619)
# DYRK1A: Dual specificity tyrosine-phosphorylation-regulated kinase 1A (DYRK1A, Homo sapiens, UniProt Q13627)
SMILES,target,test,conditions,quantity,result
NC/C(=C\F)COc1cccc(Cn2c(=S)[nH]c(=O)c3[nH]cnc32)c1,NPY2R,"ligand displacement, radioligand",10 µM,inhibition,< 50%
C#Cc1cc(-c2cc(Nc3nc(N[C@@H](C)c4ccc(F)cn4)ncc3Cl)n[nH]2)ccc1C=O,"Homeodomain-interacting protein kinase 2 (HIPK2, Homo sapiens, UniProt Q9H2X6)","enzyme activity, inhibitor",0.2 µM,inhibition,40.4%
C1=C/COCc2cc(ccc2OCCN2CCCC2)Nc2nccc(n2)-c2cccc(c2)COC/1,PDGFRB,binding,0.1 µM,remaining binding,32%
Cc1cc(O)c(-c2ccc([C@@H](C)CN(C)C)cc2)c2c1[nH]c(=O)c1sccc12,"Microtubule-associated serine/threonine-protein kinase 3 (MAST3, Homo sapiens, UniProt O60307)","enzyme activity, inhibitor",0.1 µM,inhibition,2.4%
Nc1ncnc2c1ncn2[C@@H]1O[C@H](COP(=O)(O)OP(=O)(O)O)[C@@H](O)[C@H]1O,"Inositol-tetrakisphosphate 1-kinase (Homo sapiens, UniProt Q13572)","enzyme activity, substrate",,Km,1.5 µM
Nc1cc(-c2ccncc2)cs1,DYRK1A,"enzyme activity, inhibitor, ADP detection",10 µM,inhibition,25.6%
CN(C)CCOC(=O)COc1ccc(Cl)cc1,"Alpha-1D adrenergic receptor (ADRA1D, Homo sapiens, UniProt P25100)","ligand displacement, radioligand","1 µM, cell membranes",inhibition,0%
CC1(C)Oc2ccc3ccc(=O)oc3c2C/C1=N/O,DYRK1A,"enzyme activity, inhibitor, ADP detection",10 µM,inhibition,38.6%
CC(=O)ON=C1C=CC(=C(C#N)c2ccccc2)C=C1,DYRK1A,"enzyme activity, inhibitor, ADP detection",20 µM,activity vs control,82%
COc1ccc2oc(-c3ccc4nc(N)oc4c3)c/c(=N\c3ccccc3NC(=O)CCN)c2c1,"Dual specificity tyrosine-phosphorylation-regulated kinase 1B (DYRK1B, Homo sapiens, UniProt Q9Y463)","binding, competition with immobilised ligand",1 µM,remaining binding,102%
N#Cc1ccc(NC(=O)Nc2ccccc2)cc1,PDGFRB,"cell-free assay, competition with immobilised ligand",25 µM,remaining binding,33%
CCN1/C(=C/C(C)=O)Sc2ccc(F)cc21,NPY2R,"ligand displacement, radioligand",10 µM,inhibition,0%
Clc1ccc(-c2cn[nH]c2)s1,DYRK1A,"enzyme activity, inhibitor, ADP detection",10 µM,inhibition,52.5%
CCCCC(=O)Nc1ccc(-c2ccc3ncn(CCC)c(=O)c3c2)cn1,"Ephrin type-A receptor 7 (EPHA7, Homo sapiens, UniProt Q15375)","binding, competition with immobilised ligand",0.5 µM,remaining binding,100%
